Test results taken from ChEMBL document CHEMBL2434944, “Novel acetamidothiazole derivatives: synthesis and in vitro anticancer evaluation” (Eur J Med Chem, 2013).

Assays:
[1] = test system: 786-0; assay: Growth inhibition of human 786-0 cells assessed as cell growth at 10^-5 M after 48 hrs by sulforhodamine B assay relative to control; assay type: functional; conditions: 786-0, 48 h, read-out: Activity
Outline: (§1)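 NCI-60 single-dose screen at 10^-5 M. Cells grown in RPMI 1640 with 5% FBS and 2 mM L-glutamine, plated at 5,000–40,000 cells/well according to doubling time, and preincubated 24 h at 37°C, 5% CO2. Compound dissolved in DMSO and added. Exposure 48 h. Adherent cells fixed with cold TCA (10% final), suspension cells with 16% final TCA. Read-out is 0.4% SRB staining, dye solubilised in 10 mM Tris, absorbance at 515 nm. Percent growth is calculated against the time-zero plate and untreated control.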

[2] = test system: OVCAR-8; assay: Growth inhibition of human OVCAR8 cells assessed as cell growth at 10^-5 M after 48 hrs by sulforhodamine B assay relative to control; assay type: functional; conditions: OVCAR-8, 48 h, read-out: Activity; outline: as §1
[3] = test system: OVCAR-4; assay: Growth inhibition of human OVCAR4 cells assessed as cell growth at 10^-5 M after 48 hrs by sulforhodamine B assay relative to control; assay type: functional; conditions: OVCAR-4, 48 h, read-out: Activity; outline: as §1
[4] = test system: IGROV-1; assay: Growth inhibition of human IGROV1 cells assessed as cell growth at 10^-5 M after 48 hrs by sulforhodamine B assay relative to control; assay type: functional; conditions: IGROV-1, 48 h, read-out: Activity; outline: as §1
[5] = test system: MDA-MB-435; assay: Growth inhibition of human MDA-MB-435 cells assessed as cell growth at 10^-5 M after 48 hrs by sulforhodamine B assay relative to control; assay type: functional; conditions: MDA-MB-435, 48 h, read-out: Activity; outline: as §1
[6] = test system: LOX IMVI; assay: Growth inhibition of human LOXIMVI cells assessed as cell growth at 10^-5 M after 48 hrs by sulforhodamine B assay relative to control; assay type: functional; conditions: read-out: Activity; outline: as §1
[7] = test system: U-251; assay: Growth inhibition of human U251 cells assessed as cell growth at 10^-5 M after 48 hrs by sulforhodamine B assay relative to control; assay type: functional; conditions: U-251, 48 h, read-out: Activity
Outline: (§2)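 NCI-60 single-dose screen, 10^-5 M final. Cells grown in RPMI 1640 with 5% FBS and 2 mM L-glutamine, seeded at 5,000–40,000 cells/well by doubling time. Preincubated 24 h at 37°C, 5% CO2. Compound in DMSO, diluted in medium with gentamicin, then 48 h exposure. Fixed with cold TCA, SRB stained, A515 read. Percent growth vs untreated control, time-zero plate corrected.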

[8] = test system: KM12; assay: Growth inhibition of human KM12 cells assessed as cell growth at 10^-5 M after 48 hrs by sulforhodamine B assay relative to control; assay type: functional; conditions: KM12, 48 h, read-out: Activity; outline: as §1
[9] = test system: HCT-116; assay: Growth inhibition of human HCT116 cells assessed as cell growth at 10^-5 M after 48 hrs by sulforhodamine B assay relative to control; assay type: functional; conditions: HCT-116, 48 h, read-out: Activity; outline: as §1
[10] = Growth inhibition of human HCC2998 cells assessed as cell growth at 10^-5 M after 48 hrs by sulforhodamine B assay relative to control; assay type: functional; conditions: HCC 2998, 48 h, read-out: Activity; outline: as §1
[11] = test system: NCI-H522; assay: Growth inhibition of human NCI-H522 cells assessed as cell growth at 10^-5 M after 48 hrs by sulforhodamine B assay relative to control; assay type: functional; conditions: NCI-H522, 48 h, read-out: Activity; outline: as §1
[12] = test system: NCI-H23; assay: Growth inhibition of human NCI-H23 cells assessed as cell growth at 10^-5 M after 48 hrs by sulforhodamine B assay relative to control; assay type: functional; conditions: NCI-H23, 48 h, read-out: Activity; outline: as §1
[13] = test system: HOP-92; assay: Growth inhibition of human HOP92 cells assessed as cell growth at 10^-5 M after 48 hrs by sulforhodamine B assay relative to control; assay type: functional; conditions: HOP-92, 48 h, read-out: Activity; outline: as §1
[14] = test system: A549; assay: Growth inhibition of human A549 cells assessed as cell growth at 10^-5 M after 48 hrs by sulforhodamine B assay relative to control; assay type: functional; conditions: A549, 48 h, read-out: Activity; outline: as §1
[15] = test system: MOLT-4; assay: Growth inhibition of human MOLT4 cells assessed as cell growth at 10^-5 M after 48 hrs by sulforhodamine B assay relative to control; assay type: functional; conditions: MOLT-4, 48 h, read-out: Activity; outline: as §1
[16] = biological target: T1, Leukotriene A-4 hydrolase (Homo sapiens, UniProt P09960); assay: Inhibition of human leukotriene A-4 hydrolase
T1 sequence (P09960 whole entry): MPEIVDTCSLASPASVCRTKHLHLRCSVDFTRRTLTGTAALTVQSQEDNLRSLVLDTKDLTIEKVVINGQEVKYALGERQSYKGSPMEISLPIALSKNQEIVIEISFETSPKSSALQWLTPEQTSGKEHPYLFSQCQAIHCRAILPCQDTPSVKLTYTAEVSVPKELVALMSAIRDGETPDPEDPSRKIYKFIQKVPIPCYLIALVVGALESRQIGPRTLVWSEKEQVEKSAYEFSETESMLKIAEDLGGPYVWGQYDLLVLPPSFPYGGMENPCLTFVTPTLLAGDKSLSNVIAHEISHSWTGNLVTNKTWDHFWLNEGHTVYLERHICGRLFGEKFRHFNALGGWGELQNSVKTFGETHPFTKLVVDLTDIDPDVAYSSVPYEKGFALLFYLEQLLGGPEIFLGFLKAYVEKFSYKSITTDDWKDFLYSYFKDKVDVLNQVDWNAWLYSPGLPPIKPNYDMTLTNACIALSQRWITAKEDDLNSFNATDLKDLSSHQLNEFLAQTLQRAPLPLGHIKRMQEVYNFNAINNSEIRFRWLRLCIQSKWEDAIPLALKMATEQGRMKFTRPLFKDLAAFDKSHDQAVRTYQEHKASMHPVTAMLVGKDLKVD

[17] = biological target: Mitogen-activated protein kinase 1 (Homo sapiens, UniProt P28482); assay: Inhibition of human MAPK1
[18] = test system: MDA-MB-468; assay: Growth inhibition of human MDA-MB-468 cells assessed as cell growth at 10^-5 M after 48 hrs by sulforhodamine B assay relative to control; assay type: functional; conditions: MDA-MB-468, 48 h, read-out: Activity; outline: as §1
[19] = test system: MDA-MB-231; assay: Growth inhibition of human MDA-MB-231 cells assessed as cell growth at 10^-5 M after 48 hrs by sulforhodamine B assay relative to control; assay type: functional; conditions: MDA-MB-231, 48 h, read-out: Activity; outline: as §1
[20] = test system: UO-31; assay: Growth inhibition of human UO31 cells assessed as cell growth at 10^-5 M after 48 hrs by sulforhodamine B assay relative to control; assay type: functional; conditions: UO-31, 48 h, read-out: Activity; outline: as §2

Chain of Mitogen-activated protein kinase 1 (P28482 whole entry): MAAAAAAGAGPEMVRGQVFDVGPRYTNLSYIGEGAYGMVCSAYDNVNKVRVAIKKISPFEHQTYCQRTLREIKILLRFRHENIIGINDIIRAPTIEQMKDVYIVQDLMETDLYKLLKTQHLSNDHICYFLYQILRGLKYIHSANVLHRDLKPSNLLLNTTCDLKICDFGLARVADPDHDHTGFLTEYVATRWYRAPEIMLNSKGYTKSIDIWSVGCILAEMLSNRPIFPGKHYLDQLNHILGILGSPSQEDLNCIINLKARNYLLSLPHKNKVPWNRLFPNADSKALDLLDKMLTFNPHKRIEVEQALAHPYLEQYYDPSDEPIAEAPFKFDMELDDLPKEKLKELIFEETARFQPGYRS

Row | Structure (SMILES) | growth at 10 µM [1] | growth at 10 µM [2] | growth at 10 µM [3] | growth at 10 µM [4] | growth at 10 µM [5] | growth at 10 µM [6] | growth at 10 µM [7] | growth at 10 µM [8] | growth at 10 µM [9] | growth at 10 µM [10] | growth at 10 µM [11] | growth at 10 µM [12] | growth at 10 µM [13] | growth at 10 µM [14] | growth at 10 µM [15] | Ki [16] | Ki [17] | growth at 10 µM [18] | growth at 10 µM [19] | growth at 10 µM [20]
1 | Cc1ccc(-c2csc(=N)n2CC(=O)N2CCN(c3ccccc3)CC2)cc1 | 101% | 92.9% | 88.4% | 93.2% | 92.2% | 96.8% | 95.3% | 104% | 103% | 104% | 95.5% | 101% | 69.2% | 97.7% | 94.5% | 4290 nM | 2090 nM | 97.6% | 78.8% | 78.8%
2 | N=c1scc(-c2ccc(Cl)cc2)n1CC(=O)N1CCN(c2ccccc2)CC1 | 97.9% | 97.8% | 86.4% | 101% | 92.2% | 103% | 89.6% | 108% | 101% | 95.6% | 76.9% | 98.3% | 76.1% | 84.8% | 87% | 93 nM | 501 nM | 89.8% | 114% | 91%
3 | N=c1scc(-c2ccccc2)n1CC(=O)N1CCN(c2ccccc2)CC1 | 104% | 94.7% | 90.5% | 98.9% | 96.5% | 90.7% | 91.2% | 104% | 107% | 100% | 85.1% | 91.7% | 59% | 90.3% | 99.6% | 643 nM | 1730 nM | 107% | 95% | 58%
4 | CC(=O)N1CCN(C(=O)Cn2c(-c3ccc(C)cc3)csc2=N)CC1 | 98.8% | 98.4% | 97% | 103% | 80.6% | 85.5% | 85% | 99.4% | 85.9% | 101% | 76.9% | 95.7% | 60.9% | 83.4% | 73% | 1640 nM | 2230 nM | 94.3% | 75.3% | 83.1%
5 | CC(=O)N1CCN(C(=O)Cn2c(-c3ccc(Cl)cc3)csc2=N)CC1 | 94.4% | 91.2% | 77.2% | 100% | 85.3% | 93.8% | 85.9% | 95.2% | 93% | 98.9% | 62.1% | 96.9% | 82% | 75.9% | 77% | 607 nM | 778 nM | 82.9% | 111% | 89.1%
6 | CC(=O)N1CCN(C(=O)Cn2c(-c3ccccc3)csc2=N)CC1 | 103% | 96.7% | 96.9% | 95.6% | 105% | 94.3% | 96.9% | 102% | 96.1% | 107% | 81.3% | 98.5% | 75% | 96% | 96.2% | 2590 nM | 3670 nM | 94.6% | 95.4% | 60.4%
